# Shown is part of a subset that was picked to be rich in hits.
# ALR inh: inhibitors of human ALR sulfhydryl oxidase, primary screen, biochemical, H2O2 detection, HRP-luminol luminescence, single point | FAD-linked sulfhydryl oxidase ALR (Homo sapiens), P55789 | purified ALR, DTT oxidation | inhibition, % (test concentration not listed) | 290,000 tested, 3.8% active | AID 485317, 2010;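 active = mean replicate inhibition above about 79%, with every replicate also reaching it, limit read from the data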
# Target sequence (P55789 whole entry, looked up): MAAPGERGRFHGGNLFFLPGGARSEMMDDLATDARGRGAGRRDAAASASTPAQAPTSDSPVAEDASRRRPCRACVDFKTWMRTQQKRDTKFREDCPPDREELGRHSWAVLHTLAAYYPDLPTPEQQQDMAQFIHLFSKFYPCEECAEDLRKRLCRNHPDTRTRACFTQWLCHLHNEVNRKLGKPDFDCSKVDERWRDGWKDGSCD
# T cell HTS: modulators of CD8 T cell-vesicle binding, primary screen, mouse 2C CD8+ T cells, flow cytometry. 330,000 tested, 0.068% active. response (vesicle binding), % at 7 µM. AID 2052, 2009. 2C CD8+ T cell-vesicle binding; stronger effect = lower value;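 active = response, share of CD8 T cells binding vesicles, and their 90th percentile fluorescence all below set limits, cut at about 80% in these data, passing the limit was not always enough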;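 note: values below 100% mean blocked vesicle binding to the CD8+ T cells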
#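 Test system: purified 2C TCR transgenic mouse naive CD8+ T cells. Probe or stimulus: QL9-peptide-loaded Drosophila micro-vesicles bearing Ld, ICAM-1 and B7-1. Incubation: binding step 1.5 h, 37 °C, antibody labelling 20 min, ice. Measured by: flow cytometry of vesicle-bound cells.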
# N-glyco inh: increase of ERlucT glycosylation luciferase signal, primary screen, N-linked glycosylation inhibitor project, D54 ERlucT cells, luminescence, set 2 | D54 ERlucT glycosylation luciferase reporter, 24 h; percent of 100 nM tunicamycin response | reporter increase, % at 12.5 µM | 360,000 tested, 0.23% active | AID 588692, 2011;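 active = mean luciferase reporter signal, scaled so untreated is 0 and the glycosylation-blocking control 100, at or above a set limit in every replicate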;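 note: luciferase carries N-glycosylation sites so blocking glycosylation raises the light; 0% = median of neutral control wells and 100% = median of 100 nM tunicamycin wells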
# Starred values were filed as active, the others as inactive; i = inactive; u = inconclusive; x = not tested or not shown.
SMILES,ALR inh,T cell HTS,N-glyco inh
CC(=O)Nc1ccc(SCC(=O)N2CCN(S(=O)(=O)c3ccccc3)CC2)cc1,98*,314,-1
O=C(CSc1nnc(-c2ccc(Cl)cc2)n1Cc1ccco1)c1cccs1,16,245,-2
CCCCn1c(N)c(N(Cc2ccccc2)C(=O)COc2ccccc2F)c(=O)[nH]c1=O,x,x,0
Cc1cc(=O)c2cc3nc(-c4cccnc4)oc3c(Br)c2o1,-1,0.0*,x
CCc1ccc(-c2nn(Cc3ccccc3)cc2/C=C/C(=O)O)cc1,80*,114,2
CCC(C)c1ccc(NC(=S)NN2CCOCC2)cc1 (configuration not stated),3,915,1
CCc1ccc(N2C(=O)c3sc4nnc(C)c(=O)n4c3C2=O)cc1,1,325,1
COc1ccc(-c2nc(CS(=O)(=O)CC(=O)NCCc3ccccc3)c(C)o2)cc1,-4,264,2
CC1=C(C(=O)N(C(C)C)C(C)C)CC(CC(=O)NC2CCCCC2)C(=O)N1CCC1=CCCCC1 (configuration not stated),x,x,-2
Cc1cc(C)nc(OC(=O)c2ccc(Cl)cc2Cl)n1,98*,197,x
COc1ccc(CN(C(=O)c2cccc(OC)c2)C2CCS(=O)(=O)C2)cc1 (configuration not stated),-7,299,-2
Cc1cc2nc(-c3ccc(SCc4ccc(C(=O)O)cc4)nc3)[nH]c2cc1C,99*,295,7
O=C(O)c1cccc(-n2c(O)c(C=C3N=c4ccccc4=N3)sc2=S)c1,99*,550,-1
Cc1nc(SCC(=O)N2CCN(c3ccccc3)CC2)n[nH]1,99*,172,-1
CCCn1ncc(CN2CCC(Oc3ccc(C(=O)N4CCCC4)cc3)CC2)c1C,-9,582,-3
O=c1/c(=C/c2ccc([N+](=O)[O-])cc2)sc2n1CCCN=2,-3,711,1
COc1ccc(-c2cc(C(F)(F)F)c(C#N)c(SCC(=O)Nc3ccc(C)cc3)n2)cc1,4,176,1
COc1ccc(NC(=O)C2(C)CCCN(C(C)C)C2)cc1F (configuration not stated),x,x,-2
COc1ccc(CNCC(O)COc2ccc(C)cc2[N+](=O)[O-])cc1 (configuration not stated),-5,330,0
CN1CCc2c(sc(NC(=O)c3cc(Cl)sc3Cl)c2C(N)=O)C1,97*,328,0
N#Cc1c(-c2ccccc2)nc(SCC(=O)Nc2ccccc2F)[nH]c1=O,99*,381,2
CN(C)c1ccc(C(CNC(=O)c2ccc(-c3ccccc3)cc2)N2CCOCC2)cc1 (configuration not stated),6,244,-1
Cc1coc2cc3oc(=O)c(Cc4ccccc4)c(C)c3cc12,-5,217,-2
Cc1noc(NS(=O)(=O)c2ccc(N/C=C/C(=O)c3ccc(F)cc3)cc2)c1C,8,348,0
O=C1CC(NNC(=O)c2cccc(F)c2)C(=O)N1 (configuration not stated),92*,149,-1
SMILES,ALR inh,T cell HTS,N-glyco inh
COc1ccc(-c2csc3[nH]c(=S)n(-c4ccccc4)c(=O)c23)cc1OC,83*,156,2
O=C(c1cccs1)N1CCC(c2nc3c(nnn3Cc3cccc(Cl)c3)c(=O)[nH]2)CC1,x,389,u
CC(=O)Nc1ccc(OC(=O)CC2SC(=O)NC2=O)cc1 (configuration not stated),-13,252,0
CCOC(=O)c1cc(C#N)c(SCC(=O)Nc2ccc(C(C)=O)cc2)[nH]c1=O,99*,41,0
Oc1ccccc1/C=N/NC(=S)NC1CC2CCC1C2 (configuration not stated),12,269,0
CN(C)c1ccc(N2C(=NC(=O)COc3ccccc3)SC3CS(=O)(=O)CC32)cc1 (configuration not stated),39,93,0
Fc1ccc2nc(N3CCOCC3)sc2c1,x,294,1
CN(Cc1ccco1)S(=O)(=O)c1nnc(NC(=O)c2cccc(Cl)c2)s1,96*,358,3
O=c1[nH]c(N/N=C\c2ccc(F)cc2)nc2ccccc12,4,123,-3
CCCCn1c(N)c(N(CC(C)C)C(=O)c2cc(S(=O)(=O)N3CCCCC3)ccc2C)c(=O)[nH]c1=O,5,188,0
Cc1c(O)cc2c(c1O)C(=O)CC(c1ccc(O)cc1)O2 (configuration not stated),13,290,0
Cc1cccc(N=Nc2cnc(N)s2)c1,99*,408,5
Nc1n[nH]c(N)c1N=Nc1ccccc1,95*,350,1

# Assay outcomes deposited in PubChem by several laboratories.
